High-throughput results as filed in PubChem.
PHOSPHO1 inh: PubChem AID 1565; actives 1.1% (n = 290,000); recombinant PHOSPHO1, absorbance phosphatase assay; inhibition, % at 13.3 µM; Phosphoethanolamine/phosphocholine phosphatase (Homo sapiens), Q8TCT1; in the data active = inhibition above about 60%
hERG rescue: hERG rescue from dofetilide block, primary screen, cell-based, CHO-hERG, FluxOR thallium flux, dofetilide IC70. AID 1511, 2009. actives 0.51% (n = 310,000). activation (rescue from dofetilide block), less the hit threshold, % at 10 µM. Voltage-gated inwardly rectifying potassium channel KCNH2 (Homo sapiens), Q12809. dofetilide IC70 present;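 active = activation above the mean of controls blocked by dofetilide plus 5 SD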;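 note: thallium influx through hERG after potassium depolarization seen as dye fluorescence rise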
Target sequence (Q12809 whole entry, looked up): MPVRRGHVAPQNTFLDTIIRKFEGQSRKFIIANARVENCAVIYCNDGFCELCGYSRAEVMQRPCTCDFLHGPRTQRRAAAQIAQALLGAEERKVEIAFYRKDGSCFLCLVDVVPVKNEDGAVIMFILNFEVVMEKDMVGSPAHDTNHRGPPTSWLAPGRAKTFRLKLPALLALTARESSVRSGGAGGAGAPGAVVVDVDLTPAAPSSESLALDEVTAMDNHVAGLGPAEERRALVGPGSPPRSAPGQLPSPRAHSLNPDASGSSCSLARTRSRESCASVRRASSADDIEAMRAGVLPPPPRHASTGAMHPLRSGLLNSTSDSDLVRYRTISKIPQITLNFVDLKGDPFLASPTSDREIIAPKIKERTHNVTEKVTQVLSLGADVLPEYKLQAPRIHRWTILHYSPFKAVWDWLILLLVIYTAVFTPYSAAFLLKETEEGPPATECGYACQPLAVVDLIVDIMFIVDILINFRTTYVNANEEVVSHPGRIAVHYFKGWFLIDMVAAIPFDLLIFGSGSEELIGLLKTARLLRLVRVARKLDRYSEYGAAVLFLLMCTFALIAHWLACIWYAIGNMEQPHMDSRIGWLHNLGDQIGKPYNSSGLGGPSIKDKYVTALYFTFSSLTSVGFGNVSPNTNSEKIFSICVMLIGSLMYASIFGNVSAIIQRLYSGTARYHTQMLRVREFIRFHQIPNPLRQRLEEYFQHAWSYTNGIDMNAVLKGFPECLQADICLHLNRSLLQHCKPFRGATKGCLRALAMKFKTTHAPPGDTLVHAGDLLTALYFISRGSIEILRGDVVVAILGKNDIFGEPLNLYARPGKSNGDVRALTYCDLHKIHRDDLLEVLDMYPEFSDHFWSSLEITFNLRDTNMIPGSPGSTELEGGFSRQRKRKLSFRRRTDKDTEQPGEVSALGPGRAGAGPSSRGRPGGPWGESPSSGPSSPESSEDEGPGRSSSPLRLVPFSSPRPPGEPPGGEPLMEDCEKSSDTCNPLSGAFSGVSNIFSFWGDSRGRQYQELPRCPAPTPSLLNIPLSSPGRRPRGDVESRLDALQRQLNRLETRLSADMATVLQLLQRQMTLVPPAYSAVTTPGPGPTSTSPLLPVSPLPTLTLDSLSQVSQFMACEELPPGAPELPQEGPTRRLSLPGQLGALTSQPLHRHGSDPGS
KCNQ1 block: inhibitors of human KCNQ1 channel, primary screen, cell-based, thallium flux, high-throughput | Potassium voltage-gated channel subfamily KQT member 1 (Homo sapiens), P51787 | CHO-K1 KCNQ1, FluxOR thallium flux fluorescence; hits give high values | B-score at 10 µM | actives 1.3% (n = 310,000) | AID 2642, 2010;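 active = compounds whose thallium flux B-score, printed positive for inhibition, exceeds three library SD while starting fluorescence stays within three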;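 note: channel opened by potassium depolarization with thallium stimulus after 20 min compound exposure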
KCNK3 block: human KCNK3 channel inhibitors, primary screen, CHO cells, FluxOR thallium flux, B-score | FluxOR fluorescence; hits give low values | actives 0.84% (n = 340,000) | AID 602410, 2012 | B-score at 10 µM | Potassium channel subfamily K member 3 (Homo sapiens), O14649;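 active = B-score under library mean minus 4 SD, starting fluorescence ratio at most library mean plus 5 SD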;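 note: more negative B-score means stronger inhibition of thallium flux through KCNK3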
KCNQ1 pot: potentiators or activators of KCNQ1 channel, primary screen, cell-based, thallium flux, high-throughput | AID 2648, 2010 | CHO-K1 KCNQ1, thallium flux FluxOR fluorescence; hits give high values | actives 0.35% (n = 310,000) | B-score at 10 µM;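 active = fluorescence ratio B-score, a plate-corrected score, at least three library SD, with initial intensity B-score within 5 SD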
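System: Stable KCNQ1 CHO-K1 line | Incubation: 90 min dye loading and 20 min compound exposure, both at room temperature | Measure: Ratio B score | Medium: Assay buffer for compound exposure, DMSO matched across wells | Compound dosing: Single-concentration screen | Probe or stimulus: K+/Tl+ depolarizing stimulus | Measured by: Kinetic FluxOR fluorescence, 10 s baseline plus 110 s post-stimulus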
KCNK9 block: KCNK9 potassium channel inhibitors, primary screen, HEK293 cells, thallium flux; B-score at 10 µM; actives 1.2% (n = 310,000); Potassium channel subfamily K member 9 (Homo sapiens), Q9NPC2; FluxOR thallium flux fluorescence; hits give low values; AID 488922, 2010;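 active = ratio B-score over 3 SD below the library mean, with starting fluorescence within 5 SD of its mean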;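 note: negative B-score means less thallium flux so channel inhibition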
KCNK9 block conf: KCNK9 potassium channel inhibitors, confirmation, HEK293 cells, thallium flux, duplicate. shares compounds with KCNK9 block. actives 43% (n = 4,900). FluxOR thallium flux fluorescence. inhibition, % at 10 µM;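 active = thallium signal inhibited by more than 5 SD of the compound-free buffer control wells, on both duplicate plates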
Kir21 sel: mouse Kir2.1 channel inhibition, confirmation, selectivity assay for KCNK9 modulator project, cell-based, HEK293, thallium flux; shares compounds with KCNK9 block; Kir2.1 cells, FluxOR thallium flux fluorescence; inhibition, % at 10 µM; actives 4% (n = 4,900); AID 492993, 2010;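 active = thallium signal drop more than 5 SD beyond the mean of the no-compound control wells, seen in both duplicate plates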;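 note: signal is fluorescence rise after thallium addition divided by baseline fluorescence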
KCNK9 uninduced: thallium flux in non-induced HEK293 cells, confirmation, counter-screen for KCNK9 inhibitor project, cell-based, second counter screen, non-induced KCNK9-HEK293. shares compounds with KCNK9 block. FluxOR thallium flux. inhibition, % at 10 µM. actives 40% (n = 4,900);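 active = thallium signal drop beyond 5 SD of the untreated control mean, on both duplicate plates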
Hits are given with their value; - = inactive; . = no result given. A selection: hits, their analogues and other compounds. The true share with any hit is near 4%.

SMILES	PHOSPHO1 inh	hERG rescue	KCNQ1 block	KCNK3 block	KCNQ1 pot	KCNK9 block	KCNK9 block conf	Kir21 sel	KCNK9 uninduced
Cc1ccc(C(=O)Nc2nnc(-c3ccncc3)o2)cc1	-	-	-	-	-	-	.	.	.
COCCn1c(C)cc(C(=O)CSc2nc3ccccc3c(=O)[nH]2)c1C	-	-	-	-	-	-	.	.	.
COc1ccc(Cl)cc1Nc1nc(-c2sc(NC(=O)c3ccco3)nc2C)cs1	-	-	-	-	-	-11	-	-	-
CC(C)Cc1ccc(C(C)C(=O)OCC(=O)c2c[nH]c3ccccc23)cc1 (configuration not stated)	-	-	-	-	-	-10	24%	-	42%
CC1Cc2ccccc2N1C(=O)/C=C/c1cccc(F)c1 (configuration not stated)	-	-	-	-	-	-	-	-	-
Cc1cc(C(=O)OCC(=O)N2CC(=O)Nc3ccccc32)no1	-	-	-	-	-	-	.	.	.
O=C(COC(=O)CCNS(=O)(=O)c1cccc(C(F)(F)F)c1)NC(=O)NC1CCCCC1	-	-	-	-	-	-15	61%	-	31%
Cc1ccc(CSc2nnc(C(F)(F)F)n2Cc2ccc(F)cc2)cc1	-	-	-	-	-	-9.6	29%	-	39%
Cc1ccc(NC(=O)c2cc(S(=O)(=O)N3CCc4ccccc43)cn2C)cc1	-	-	-	-	-	-	.	.	.
CCOC(=O)c1cc(-c2ccc(OC)cc2F)nc2c1c(C)nn2CCC#N	-	-	6	-	-	-10.6	53.5%	-	33.5%
CC(C)(C)c1ccc(/C=C2\Oc3cc(O)ccc3C2=O)cc1	-	-	-	-	-	-	.	.	.
COc1cc(CNCCc2ccccc2)ccc1OCC(=O)NC(C)(C)C	-	-	-	-	-	-	.	.	.
COc1ccc(C(=O)NNC(=S)NC(=O)c2cccs2)cc1	-	-	-	-	-	-9.11	-	-	-
Cc1cc(C(=O)N/N=C/c2cccc([N+](=O)[O-])c2)c(C)n1-c1ccccc1	-	-	-	-	-	-	.	.	.
Cc1cccc[n+]1CCCCCCCCCC[n+]1ccccc1C	-	-	-	-	-	-	.	.	.
Cc1ccc(S[C@@H](CCN2CC[C@H](C)CCC2=O)c2ccccc2)cc1	-	-	-	-	-	-9.4	66%	-	34%
CC(=O)Nc1ccc(SCC(=O)Nc2cc(C(C)(C)C)nn2-c2ccccc2)cc1	-	-	-	-	-	-	.	.	.
O=c1c2ccccc2nc(N2CCN(c3ccccc3)CC2)n1Cc1ccccc1	-	-	-	-	-	-13.3	61.5%	-	39.5%
COc1ccc(CNC(=O)CN(c2cc(C)cc(C)c2)S(=O)(=O)c2c(C)noc2C)cc1	-	-	-	-	-	-8.6	-	-	-
CCCn1nc(NC(=O)c2cccs2)c2cc3cc(OC)ccc3nc21	-	-	-	-	-	-10	-	-	-
CCN(C(=O)C1CCN(c2nc(-c3ccc(OC)cc3)no2)CC1)c1ccccc1	-	-	-	-	-	-	.	.	.
